The record followed here is ChEMBL document CHEMBL1154922, “Rapid P1 SAR of brain penetrant tertiary carbinamine derived BACE inhibitors” (Bioorg Med Chem Lett, 2010).

The target in data set [1] is Beta-secretase 1 (Homo sapiens) (UniProt P56817). As to the kind of experiment: Inhibition of BACE1 at pH 6.5. In short, it runs like this: (§1)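 Enzymatic BACE-1 inhibition assay run at the pH given in each line. Potency is reported as the inflection point (IP), in nM.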
The target is the same in data set [2]. As to the kind of experiment: Inhibition of BACE1-mediated production of secreted beta-secretase amino terminal fragment. The gist of the method: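 Cell-based sAPP_NF assay: cells express APP carrying the NF mutation, and secreted sAPP is the read-out. IC50 is given as mean ± deviation.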
The species named for a further data set is Mus musculus. As to the kind of experiment: Inhibition of mouse P-glycoprotein assessed as PGP ratio.
The test system of data set [3] is Rhesus monkey. As to the kind of experiment: Reduction in CSF amyloid beta40 level in cisterna magna ported Rhesus monkey at 5 mg/kg, po co-administered with CYP inhibitor ritonavir 10 mg/kg, po measured after 4 hrs by sandwich ELISA. It counts as functional, organism-based. Conditions: Macaca mulatta. (In general: ELISA stands for enzyme-linked immunosorbent assay.)

Data set [4] deals with Rhesus monkey. As to the kind of experiment: Reduction in CSF amyloid beta42 level in cisterna magna ported Rhesus monkey at 15 mg/kg, po co-administered with CYP inhibitor ritonavir 10 mg/kg, po measured after 4 hrs by sandwich ELISA. It counts as functional, organism-based. The note with it: Macaca mulatta.
Data set [5] in a line: Plasma concentration in Rhesus monkey at 5 mg/kg, po co-administered with CYP inhibitor ritonavir 10 mg/kg, po after 4 hrs. It counts as ADME, organism-based, Macaca mulatta. In short, it runs like this:
(§2)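 In a satellite PK experiment, rhesus monkeys (n = 3) received the test article at the stated dose together with 10 mpk ritonavir. Plasma levels (µM) were measured at 4 h and 24 h and averaged with standard deviations. Values below the limit of quantitation are marked BLQ.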

Data set [6] is described as follows: Plasma concentration in Rhesus monkey at 15 mg/kg, po co-administered with CYP inhibitor ritonavir 10 mg/kg, po after 4 hrs. It counts as ADME, organism-based, Macaca mulatta. The gist of the method:
as §2

Data set [7] concerns the target ATP-dependent translocase ABCB1 (Homo sapiens, UniProt P08183). As to the kind of experiment: Inhibition of human P-glycoprotein assessed as PGP ratio.
Data set [8] can be described thus: Plasma concentration in Rhesus monkey at 15 mg/kg, po co-administered with CYP inhibitor ritonavir 10 mg/kg, po after 24 hrs. The data set is classed as ADME, organism-based, Macaca mulatta. The gist of the method:
as §2

For data set [9], the system named is Rhesus monkey. The experiment in a line: Reduction in CSF soluble APPbeta level in cisterna magna ported Rhesus monkey at 15 mg/kg, po co-administered with CYP inhibitor ritonavir 10 mg/kg, po measured after 4 hrs by sandwich ELISA. It counts as functional, organism-based. The note with it: Macaca mulatta.
In data set [10] the test system is Rhesus monkey. The experiment in a line: Plasma concentration in Rhesus monkey at 5 mg/kg, po co-administered with CYP inhibitor ritonavir 10 mg/kg, po after 24 hrs. The data set is classed as ADME, organism-based, Macaca mulatta. Conditions: in vivo, BLD = below limit of detection. In short, it runs like this:
as §2

Data set [11] relates to Rhesus monkey. The experiment in a line: Reduction in CSF amyloid beta40 level in cisterna magna ported Rhesus monkey at 15 mg/kg, po co-administered with CYP inhibitor ritonavir 10 mg/kg, po measured after 24 hrs by sandwich ELISA. The data set is classed as functional, organism-based. The note with it: Macaca mulatta.
Data set [12] in a line: Partition coefficient, log P of the compound. The data set is classed as physicochemical. Conditions: octanol/water.
For data set [13], the target named is Beta-secretase 1 (Homo sapiens) (UniProt P56817). The experiment in a line: Inhibition of BACE1 at pH 4.5. The gist of the method: as §1
A short description of data set [14]: Ratio of drug level in brain to plasma in transgenic mouse at 30 mg/kg, ip. Conditions: brain and plasma.
The test system of data set [15] is Rhesus monkey. As to the kind of experiment: Reduction in CSF amyloid beta42 level in cisterna magna ported Rhesus monkey at 15 mg/kg, po co-administered with CYP inhibitor ritonavir 10 mg/kg, po measured after 4 hrs by sandwich ELISA. The note with it: Macaca mulatta.
The test system of data set [16] is Rhesus monkey. The experiment in a line: Reduction in CSF soluble APPbeta level in cisterna magna ported Rhesus monkey at 15 mg/kg, po co-administered with CYP inhibitor ritonavir 10 mg/kg, po measured after 4 hrs by sandwich ELISA. Conditions: Macaca mulatta.
Data set [17] relates to Rhesus monkey. As to the kind of experiment: Reduction in CSF amyloid beta40 level in cisterna magna ported Rhesus monkey at 15 mg/kg, po co-administered with CYP inhibitor ritonavir 10 mg/kg, po measured after 4 hrs by sandwich ELISA. It counts as functional, organism-based. Conditions: Macaca mulatta.

Broadly, the logP is the decadic logarithm of the partition coefficient of the neutral form, usually between octanol and water. For orientation: Kp means the ratio of the level in a tissue or fluid to that in plasma or blood.

Activity calls are given as the source filed them. The calls are words filed in the database; no cut-off is given here. A value given as a limit tells only on which side of the number the result lay.

Beta-secretase 1 (Homo sapiens), sequence (P56817 whole entry, the tested form may be a part): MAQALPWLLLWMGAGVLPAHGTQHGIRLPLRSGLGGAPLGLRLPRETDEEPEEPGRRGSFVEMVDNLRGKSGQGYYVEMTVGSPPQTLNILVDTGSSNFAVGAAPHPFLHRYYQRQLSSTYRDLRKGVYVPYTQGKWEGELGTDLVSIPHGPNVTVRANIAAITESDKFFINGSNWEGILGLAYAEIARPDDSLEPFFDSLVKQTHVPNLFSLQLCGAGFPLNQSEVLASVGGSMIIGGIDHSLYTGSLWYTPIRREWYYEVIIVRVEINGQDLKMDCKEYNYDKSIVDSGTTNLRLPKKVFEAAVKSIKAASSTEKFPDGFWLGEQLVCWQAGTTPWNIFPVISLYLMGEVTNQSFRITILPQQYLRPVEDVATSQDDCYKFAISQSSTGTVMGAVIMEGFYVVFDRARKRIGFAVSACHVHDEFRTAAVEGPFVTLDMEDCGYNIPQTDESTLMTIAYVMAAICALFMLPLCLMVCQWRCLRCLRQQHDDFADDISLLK
ATP-dependent translocase ABCB1, sequence (P08183 whole entry): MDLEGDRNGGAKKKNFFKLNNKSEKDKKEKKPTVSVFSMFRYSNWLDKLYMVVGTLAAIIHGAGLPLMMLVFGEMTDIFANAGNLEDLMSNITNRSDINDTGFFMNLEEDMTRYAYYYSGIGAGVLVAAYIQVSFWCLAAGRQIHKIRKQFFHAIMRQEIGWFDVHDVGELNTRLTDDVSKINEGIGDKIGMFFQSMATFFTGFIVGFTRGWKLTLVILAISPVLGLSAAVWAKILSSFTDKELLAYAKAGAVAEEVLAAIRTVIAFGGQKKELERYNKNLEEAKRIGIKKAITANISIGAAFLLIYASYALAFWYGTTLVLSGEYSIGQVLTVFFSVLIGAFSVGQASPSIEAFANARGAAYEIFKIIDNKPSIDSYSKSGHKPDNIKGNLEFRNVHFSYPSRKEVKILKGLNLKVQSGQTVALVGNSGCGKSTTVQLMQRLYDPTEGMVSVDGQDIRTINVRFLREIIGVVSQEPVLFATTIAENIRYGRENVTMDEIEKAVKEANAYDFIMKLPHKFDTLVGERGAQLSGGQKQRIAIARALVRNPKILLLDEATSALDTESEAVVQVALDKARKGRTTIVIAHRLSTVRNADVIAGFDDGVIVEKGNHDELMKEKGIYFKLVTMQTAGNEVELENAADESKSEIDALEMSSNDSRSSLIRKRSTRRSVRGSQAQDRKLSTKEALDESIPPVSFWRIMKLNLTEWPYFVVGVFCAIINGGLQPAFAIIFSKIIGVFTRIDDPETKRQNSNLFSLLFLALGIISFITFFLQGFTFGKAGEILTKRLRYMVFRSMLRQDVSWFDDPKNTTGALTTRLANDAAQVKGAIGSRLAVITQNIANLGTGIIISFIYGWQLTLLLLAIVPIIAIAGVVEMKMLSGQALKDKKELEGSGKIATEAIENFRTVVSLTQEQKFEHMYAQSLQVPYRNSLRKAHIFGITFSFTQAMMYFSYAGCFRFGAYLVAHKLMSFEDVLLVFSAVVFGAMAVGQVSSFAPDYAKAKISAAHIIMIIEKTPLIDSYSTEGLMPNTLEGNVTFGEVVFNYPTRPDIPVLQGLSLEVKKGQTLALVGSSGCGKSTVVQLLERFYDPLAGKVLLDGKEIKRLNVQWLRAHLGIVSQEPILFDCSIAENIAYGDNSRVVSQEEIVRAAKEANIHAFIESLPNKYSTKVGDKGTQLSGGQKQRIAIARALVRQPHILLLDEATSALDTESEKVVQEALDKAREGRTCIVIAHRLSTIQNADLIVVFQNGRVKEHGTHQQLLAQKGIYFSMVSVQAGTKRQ

`CCCC[C@@](C)(N)c1nnc(-c2cc(N(CCOC)C[C@H]3C[C@@H]3C)nc(N(C)S(C)(=O)=O)c2Cl)o1`: the IP is 1300 nM in data set [1] and > 2200 nM in data set [2].
`COCCN(C[C@H]1C[C@@H]1C)c1cc(-c2nnc([C@](C)(N)Cc3cccc(OC)c3)o2)c(Cl)c(N(C)S(C)(=O)=O)n1` registered an IP in data set [1] of 1500 nM.
For `COCCN(C[C@H]1C[C@@H]1C)c1cc(-c2nnc([C@](C)(N)Cc3cccc(F)c3)o2)c(Cl)c(N(C)S(C)(=O)=O)n1`, the IP worked out at 17 nM in [1] and 304 nM in [2].
Taken in the same sequence, the figures for `COCCN(C[C@H]1C[C@@H]1C)c1cc(-c2nnc([C@](C)(N)Cc3ccc(Cl)cc3)o2)c(Cl)c(N(C)S(C)(=O)=O)n1` were 4 nM and 320 nM.
Consider `COCCN(C[C@H]1C[C@@H]1C)c1cc(-c2nnc([C@](C)(N)Cc3ccc(OC)nc3)o2)c(Cl)c(N(C)S(C)(=O)=O)n1`, for which the IP in [1] stood at 1400 nM.
Regarding `COCCN(C[C@H]1C[C@@H]1C)c1cc(-c2nnc([C@](C)(N)Cc3ccccc3F)o2)c(Cl)c(N(C)S(C)(=O)=O)n1`, the IP came to 15 nM in [1] and 195 nM in data set [2].
`COCCN(C[C@H]1C[C@@H]1C)c1cc(-c2nnc([C@](C)(N)Cc3ccc(F)cc3)o2)c(Cl)c(N(C)S(C)(=O)=O)n1`: the Ratio in the data set listed under Mus musculus came out at 1.9; in [7], 1.1. In addition, the outcome with Rhesus monkey [3], in the data set on Rhesus monkey [4] and in the data set on Rhesus monkey [9] was Active. The concentration at 4 h in [5] is 1310 nM; in data set [6] it was 2340 nM. In addition, the IP in data set [1] was 2 nM; in data set [2], 15 nM. The concentration at 24 h in data set [8] was 30 nM. Further, the Cp result in the data set on Rhesus monkey [10] was “BLD”.
As for `COCCN(C[C@H]1C[C@@H]1C)c1cc(-c2nnc([C@](C)(N)Cc3ccc4c(c3)OCO4)o2)c(Cl)c(N(C)S(C)(=O)=O)n1`, the IP in data set [1] was 119 nM; in data set [2] it was 1100 nM.
`COCCN(C[C@H]1C[C@@H]1C)c1cc(-c2nnc([C@](C)(N)Cc3ncco3)o2)c(Cl)c(N(C)S(C)(=O)=O)n1` displayed an IP in data set [1] of 49000 nM.
On the same count and under the same terms, the same measure for `COCCN(C[C@H]1C[C@@H]1C)c1cc(-c2nnc([C@](C)(N)Cc3ccnc(OC)c3)o2)c(Cl)c(N(C)S(C)(=O)=O)n1`: 9900 nM.
On to `COCCN(C[C@H]1C[C@@H]1C)c1cc(-c2nnc([C@](C)(N)Cc3cccc(Cl)c3)o2)c(Cl)c(N(C)S(C)(=O)=O)n1`, for which the values for the IP in data set [1] and in [2] were 65 nM and 4320 nM, respectively.
Consider `COCCN(C[C@H]1C[C@@H]1C)c1cc(-c2nnc([C@](C)(N)Cc3ccccc3)o2)c(Cl)c(N(C)S(C)(=O)=O)n1`, for which the Ratio in the data set filed under Mus musculus is 2.3; in [7], 1.9. Also, the outcome in the data set on Rhesus monkey [11], with Rhesus monkey [15], with Rhesus monkey [16] and in the data set with Rhesus monkey [17] was Active. The logP in data set [12] is > 3.2. Moreover, the IP in data set [13] is 0.4 nM; in data set [1], 5 nM; in data set [2] it was 46 nM. For the same compound, the Kp in [14] is 9. Moreover, in data set [6], the concentration at 4 h is 3360 nM. Moreover, the concentration at 24 h in [8] was found to be 100 nM.
Consider `COCCN(C[C@H]1C[C@@H]1C)c1cc(-c2nnc([C@](C)(N)Cc3ccc(Br)cc3Br)o2)c(Cl)c(N(C)S(C)(=O)=O)n1`, for which the IP in [1] is > 600000 nM.
Take `COCCN(C[C@H]1C[C@@H]1C)c1cc(-c2nnc([C@](C)(N)Cc3ccc(OC)cc3)o2)c(Cl)c(N(C)S(C)(=O)=O)n1`: the IP in data set [1] came out at 180 nM; in data set [2], 4300 nM.
Taken in the same sequence, the figures for `COCCN(C[C@H]1C[C@@H]1C)c1cc(-c2nnc([C@](C)(N)Cc3ccoc3)o2)c(Cl)c(N(C)S(C)(=O)=O)n1` were 142 nM and 1930 nM.
Regarding `COCCN(C[C@H]1C[C@@H]1C)c1cc(-c2nnc([C@](C)(N)Cc3ccco3)o2)c(Cl)c(N(C)S(C)(=O)=O)n1`, the values for the IP in data set [1] and in data set [2] were 375 nM and 3190 nM, respectively.
Consider `COCCN(C[C@H]1C[C@@H]1C)c1cc(-c2nnc([C@](C)(N)Cc3cc(Br)c(F)cc3Br)o2)c(Cl)c(N(C)S(C)(=O)=O)n1`, for which, in data set [1], the IP is 29000 nM.
In the case of `COCCN(C[C@H]1C[C@@H]1C)c1cc(-c2nnc([C@](C)(N)Cc3ccccc3Cl)o2)c(Cl)c(N(C)S(C)(=O)=O)n1`, the IP in [1] was 340 nM; in data set [2] it was > 6700 nM.
`COCCN(C[C@H]1C[C@@H]1C)c1cc(-c2nnc([C@](C)(N)Cc3ccccc3OC)o2)c(Cl)c(N(C)S(C)(=O)=O)n1` yielded an IP in data set [1] of 3500 nM.
